This is an account of results in ChEMBL document CHEMBL1149278, “Synthesis and structure-activity relationship studies for hydantoins and analogues as voltage-gated sodium channel ligands” (J Med Chem, 2004).

Some results are limits rather than exact numbers.

This test in a line: Displacement of [3H]BTX-B from voltage gated sodium channel in rat cerebral cortex synaptoneurosomes. It counts as tissue-based. In a few lines:
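Rat cerebral cortex synaptoneurosomes (~1 mg protein), stored frozen at –70 °C, thawed and resuspended in HEPES incubation buffer. […] Filtration assay; nonspecific binding defined with 300 μM veratridine. Triplicates, DPH control run alongside. IC50 by Probit analysis, using only points with 10–90% inhibition.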
(In general: Loss of bound radioactivity is the signal in a displacement assay; it reports binding, not function.)
As to `CCCCCC1(c2ccccc2)OC(=O)NC1=O` (stereo not given), the IC50 (as a rule, the concentration that inhibits the measured activity by half) turned out to be 112 µM.

In the case of `CCC(OCCCc1ccccc1)(C(=O)NCCCc1ccccc1)c1ccccc1` (stereo not given), the IC50 stood at 4.3 µM.

As to `CCCCCC(N)(C(=O)O)c1ccccc1` (stereo not given), the half-inhibitory concentration (IC50) is greater than 500 µM.

Consider `CCCCCC(O)(C(=O)N1CCN(C(c2ccccc2)c2ccccc2)CC1)c1ccccc1` (stereo not given), for which the IC50 is 4.8 µM.

For the compound `CCCCCC(O)(C(N)=O)c1ccccc1` (stereo not given), the IC50 was 178 µM.

On to `CCCCCCCC1(c2ccccc2)NC(=O)N(S(C)(=O)=O)C1=O` (stereo not given), for which the IC50 is 13 µM.

In the case of `CC(O)(C(=O)N1CCN(C(c2ccccc2)c2ccccc2)CC1)c1ccccc1` (stereo not given), the IC50 amounted to 6.3 µM.

`CCCCCC(O)(C(=O)O)c1ccccc1` (stereo not given) came in with an IC50 greater than 500 µM.

`CCC(O)(C(=O)NCCc1ccccc1)c1ccccc1` (stereo not given) displayed an IC50 of 30 µM.

For the compound `CCCCCCCCCC(O)(C(=O)O)c1ccccc1` (stereo not given), the IC50 is 84 µM.

As to `CCCCCCCC(O)(C(N)=O)c1ccccc1` (stereo not given), the IC50 was 9 µM.

For the compound `CCCC1(c2ccccc2)NC(=O)N(S(C)(=O)=O)C1=O` (stereo not given), the IC50 turned out to be 500 µM.

On to `CCC1(c2ccccc2)NC(=O)N(CN2CCN(C(c3ccccc3)c3ccccc3)CC2)C1=O` (stereo not given), for which the IC50 is 3.3 µM.

On to `CCCCCC(O)(C(=O)NCCC(c1ccccc1)c1ccccc1)c1ccccc1` (stereo not given), for which the IC50 was 5.3 µM.

With `CCCCCC1(c2ccccc2)NC(=O)N(Cc2ccccc2)C1=O` (stereo not given), the IC50 amounted to 6.9 µM.

Compound `CCC(O)(C(N)=O)c1ccccc1` (stereo not given) displayed an IC50 greater than 500 µM.

With `CCCCCC1(c2ccccc2)NC(=O)N(S(C)(=O)=O)C1=O` (stereo not given), the IC50 was 112 µM.

The compound `CCC1(c2ccccc2)NC(=O)NC1=O` (stereo not given) showed an IC50 greater than 200 µM.

Regarding `O=C1NC(c2ccccc2)(c2ccccc2)C(=O)N1CCN1CCN(C(c2ccccc2)c2ccccc2)CC1`, the IC50 was found to be 0.22 µM.

`CCCCCC(O)(C(=O)NCCCc1ccccc1)c1ccccc1` (stereo not given): the IC50 came out at 2.5 µM.

`CCCCCCCC1(c2ccccc2)NC(=O)NC1=O` (stereo not given): the IC50 was 5 µM.

`CCCCCCCCCC1(c2ccccc2)NC(=O)NC1=O` (stereo not given): the IC50 is 5 µM.

`CCC1(c2ccccc2)NC(=O)N(S(C)(=O)=O)C1=O` (stereo not given): the IC50 is greater than 500 µM.

As to `CCCCCCCCCC1(c2ccccc2)NC(=O)N(S(C)(=O)=O)C1=O` (stereo not given), the IC50 turned out to be 11 µM.

`CCCC1(c2ccccc2)OC(=O)NC1=O` (stereo not given) returned an IC50 of 448 µM.

`CCCCCCCCCC1(c2ccccc2)NC(=O)N(Cc2ccccc2)C1=O` (stereo not given): the IC50 was found to be 5.1 µM.

In the case of `CCCCCCCCCC(O)(C(N)=O)c1ccccc1` (stereo not given), the 50% inhibitory concentration (IC50) was 6.5 µM.

`O=C1NC(c2ccccc2)(c2ccccc2)C(=O)N1CN1CCN(C(c2ccccc2)c2ccccc2)CC1`: the IC50 worked out at 4.5 µM.

For the compound `CCCC1(c2ccccc2)NC(=O)NC1=O` (stereo not given), the IC50 is 162 µM.

On to `CCCCCCCC(N)(C(=O)O)c1ccccc1` (stereo not given), for which the IC50 was found to be 300 µM.

`CCC1(c2ccccc2)NC(=O)N(CCN2CCN(C(c3ccccc3)c3ccccc3)CC2)C1=O` (stereo not given) displayed an IC50 of 1.1 µM.

The compound `CCC1(c2ccccc2)NC(=O)N(S(=O)(=O)c2ccc(C)cc2)C1=O` (stereo not given) showed an IC50 of 51 µM.

`CCCCCCCCCC(N)(C(=O)O)c1ccccc1` (stereo not given) returned an IC50 of 274 µM.

Turning to `CCCC(O)(C(N)=O)c1ccccc1` (stereo not given), the IC50 was found to be 500 µM.

`CC(O)(C(N)=O)c1ccccc1` (stereo not given) [ATROLACTAMIDE] had an IC50 greater than 500 µM.

Compound `CCCCCCCCCC1(c2ccccc2)OC(=O)NC1=O` (stereo not given) displayed an IC50 of 11 µM.

`CCC(O)(C(=O)NCCCc1ccccc1)c1ccccc1` (stereo not given): the IC50 stood at 8.2 µM.

Compound `CCCCCCCC1(c2ccccc2)OC(=O)NC1=O` (stereo not given) yielded an IC50 of 30 µM.

`CCC(O)(C(=O)NCCC(c1ccccc1)c1ccccc1)c1ccccc1` (stereo not given) displayed an IC50 of 35 µM.

Regarding `CCCCCC(O)(C(=O)NCCc1ccccc1)c1ccccc1` (stereo not given), the IC50 was 5 µM.

In turn, `CCCC(O)(C(=O)O)c1ccccc1` (stereo not given) had an IC50 greater than 500 µM.

In the case of `CCOC(=O)C(O)(CC)c1ccccc1` (stereo not given), the half-maximal inhibitory concentration (IC50) was greater than 200 µM.

With `CCCCCCCC1(c2ccccc2)NC(=O)N(CN2CCN(C(c3ccccc3)c3ccccc3)CC2)C1=O` (stereo not given), the IC50 came to 2.2 µM.

In turn, `CCCCCCCC(O)(C(=O)OCC)c1ccccc1` (stereo not given) displayed an IC50 of 36 µM.

`CCCCCC1(c2ccccc2)NC(=O)NC1=O` (stereo not given) returned an IC50 of 39 µM.

`CCC(O)(C(=O)O)c1ccccc1` (stereo not given): the IC50 is greater than 500 µM.

`CCCCCCCC(O)(C(=O)O)c1ccccc1` (stereo not given) gave an IC50 greater than 500 µM.

`CCCCC1(c2ccccc2)NC(=O)NC1=O` (stereo not given): the IC50 was 103 µM.

The compound `CCCCCC1(c2ccccc2)NC(=O)N(CN2CCN(C(c3ccccc3)c3ccccc3)CC2)C1=O` (stereo not given) had an IC50 of 1.3 µM.

Regarding `CCC(N)(C(=O)O)c1ccccc1` (stereo not given), the IC50 is greater than 500 µM.
